# Assay results reported in ChEMBL document CHEMBL1240382, “Elucidation of the pharmacokinetic/pharmacodynamic determinant of colistin activity against Pseudomonas aeruginosa in murine thigh and lung infection models” (Antimicrob Agents Chemother, 2010).
# Assays:
# Format in all cases: ADME, organism-based
# Conditions in all cases: in vivo
# Mus musculus [1] = assay: Apparent volume of distribution to bioavailability in Pseudomonas aeruginosa infected neutropenic Swiss mouse at 10 mg/kg, sc
# Method in brief: (§1)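 Single s.c. colistin (sulfate) dose (5, 10, 20 or 40 mg/kg) in neutropenic thigh-infected mice; central-vein blood at 6–8 times over 10 h, 4 mice per time; plasma colistin by HPLC (0.10–4.00 mg/liter calibration). Unbound levels from concentration-dependent fu (equilibrium dialysis, pH 7.4 phosphate buffer, 21 h, 37°C); parameters by noncompartmental analysis.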
# Mus musculus [2] = assay: Half life in Pseudomonas aeruginosa infected neutropenic Swiss mouse at 10 mg/kg, sc; design: dose 10 mg/kg, route subcutaneous; method in brief: as §1
# Mus musculus [3] = assay: Tmax in Pseudomonas aeruginosa infected neutropenic Swiss mouse at 20 mg/kg, sc; design: dose 20 mg/kg, route subcutaneous; method in brief: as §1
# Mus musculus [4] = assay: Half life in Pseudomonas aeruginosa infected neutropenic Swiss mouse at 20 mg/kg, sc; design: dose 20 mg/kg, route subcutaneous; method in brief: as §1
# Mus musculus [5] = assay: Tmax in Pseudomonas aeruginosa infected neutropenic Swiss mouse at 10 mg/kg, sc; design: dose 10 mg/kg, route subcutaneous; method in brief: as §1
# Mus musculus [6] = assay: Tmax in Pseudomonas aeruginosa infected neutropenic Swiss mouse at 40 mg/kg, sc; design: dose 40 mg/kg, route subcutaneous; method in brief: as §1
# Mus musculus [7] = assay: Apparent volume of distribution to bioavailability in Pseudomonas aeruginosa infected neutropenic Swiss mouse at 20 mg/kg, sc; method in brief: as §1
# Mus musculus [8] = assay: Cmax in Pseudomonas aeruginosa infected neutropenic Swiss mouse at 40 mg/kg, sc; design: dose 40 mg/kg, route subcutaneous; method in brief: as §1
# Mus musculus [9] = assay: Apparent volume of distribution to bioavailability in Pseudomonas aeruginosa infected neutropenic Swiss mouse at 5 mg/kg, sc; method in brief: as §1
# Mus musculus [10] = assay: Cmax in Pseudomonas aeruginosa infected neutropenic Swiss mouse at 10 mg/kg, sc; design: dose 10 mg/kg, route subcutaneous; method in brief: as §1
# Mus musculus [11] = assay: Half life in Pseudomonas aeruginosa infected neutropenic Swiss mouse at 40 mg/kg, sc; design: dose 40 mg/kg, route subcutaneous; method in brief: as §1
# Mus musculus [12] = assay: Half life in Pseudomonas aeruginosa infected neutropenic Swiss mouse at 5 mg/kg, sc; design: dose 5 mg/kg, route subcutaneous; method in brief: as §1
# Mus musculus [13] = assay: Cmax in Pseudomonas aeruginosa infected neutropenic Swiss mouse at 20 mg/kg, sc; design: dose 20 mg/kg, route subcutaneous; method in brief: as §1
# Mus musculus [14] = assay: Apparent volume of distribution to bioavailability in Pseudomonas aeruginosa infected neutropenic Swiss mouse at 40 mg/kg, sc; method in brief: as §1
# Mus musculus [15] = assay: Cmax in Pseudomonas aeruginosa infected neutropenic Swiss mouse at 5 mg/kg, sc; design: dose 5 mg/kg, route subcutaneous; method in brief: as §1
# Mus musculus [16] = assay: Tmax in Pseudomonas aeruginosa infected neutropenic Swiss mouse at 5 mg/kg, sc; design: dose 5 mg/kg, route subcutaneous; method in brief: as §1
sequence,measurement,setting,value
COLISTIMETHATE SODIUM,Vc/F,Mus musculus [1],4.63 L/kg
same,t1/2,Mus musculus [2],1.14 h
same,Tmax,Mus musculus [3],2 h
same,t1/2,Mus musculus [4],1.34 h
same,Tmax,Mus musculus [5],0.5 h
same,Tmax,Mus musculus [6],2 h
same,Vc/F,Mus musculus [7],4.88 L/kg
same,Cmax,Mus musculus [8],8890 ng/mL
same,Vc/F,Mus musculus [9],10.1 L/kg
same,Cmax,Mus musculus [10],1440 ng/mL
same,t1/2,Mus musculus [11],1.39 h
same,t1/2,Mus musculus [12],0.298 h
same,Cmax,Mus musculus [13],3290 ng/mL
same,Vc/F,Mus musculus [14],3.27 L/kg
same,Cmax,Mus musculus [15],310 ng/mL
same,Tmax,Mus musculus [16],1 h
